ChEMBL document CHEMBL2346518, “Synthesis and evaluation of nicotinamide derivative as anti-angiogenic agents” (Bioorg Med Chem Lett, 2013)
Active and inactive are the calls of the source.

Experiments:
HUVEC [1] = test: Inhibition of VEGF-induced human HUVEC cell proliferation at 10 to 100 nM incubated 1 hr prior to VEGF-challenge measured after 24 hrs by BrdU incorporation assay; type: functional, cell-based
Summary of the method: (§1)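 HUVECs pretreated 1 h with compound (100 nM single point, or 10, 50, 100 nM), then VEGF 10 ng/ml for 24 h. BrdU incorporation detected with anti-BrdU monoclonal antibody and peroxidase secondary, absorbance at 450 nm. Means of three experiments ± SD. ANOVA/Dunnett.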

HUVEC [2] = test: Inhibition of VEGF-induced human HUVEC cell migration at 10 to 100 nM incubated 1 hr prior to VEGF-challenge measured after 24 hrs by wound healing assay; type: functional, cell-based
Summary of the method: (§2)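 Wound made with a scraper in near-confluent HUVECs. Cells pretreated 1 h with compound (10–100 nM), then migration induced with VEGF 10 ng/ml. Wound area photographed after 24 h.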

[3] = biological target: Vascular endothelial growth factor receptor 2 (Homo sapiens) (UniProt P35968); test: Inhibition of VEGF-induced VEGFR2 in human HUVEC cell assessed as AKT phosphorylation at Ser473 incubated 1 hr prior to VEGF-challenge measured after 30 mins by Western blot analysis
Summary of the method: (§3)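 HUVECs pretreated 1 h with compound (10, 50 or 100 nM), then stimulated with VEGF 10 ng/ml. Phospho-VEGFR2 read at 5 min and phospho-Akt at 30 min by Western blot.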

HUVEC [4] = test: Inhibition of VEGF-induced human HUVEC cell proliferation incubated 1 hr prior to VEGF-challenge measured after 24 hrs by BrdU incorporation assay; type: functional, cell-based; summary of the method: as §1
HUVEC [5] = test: Inhibition of VEGF-induced human HUVEC cell migration at 10 nM incubated 1 hr prior to VEGF-challenge measured after 24 hrs by Trans-well assay; type: functional, cell-based
Summary of the method: (§4)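 Boyden chamber with 8 μm pore membrane. HUVECs in upper chamber with compound in 0.1% EBM; VEGF 10 ng/ml in lower chamber. Cells that migrated through the pores counted after 24 h. Means of three experiments ± SD. ANOVA with Dunnett's test.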

HUVEC [6] = test: Inhibition of VEGF-induced human HUVEC cell capillary tube formation incubated prior to VEGF-challenge; type: functional, cell-based
Summary of the method: (§5)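 HUVECs pretreated 1 h with compound, then seeded at 4 to 7 × 10⁴ cells on growth-factor-reduced Matrigel in EBM with or without VEGF 10 ng/ml. Tubular structures photographed after 6 h at ×100. Means of three experiments ± SD. ANOVA/Dunnett.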

[7] = biological target: Vascular endothelial growth factor receptor 2 (Homo sapiens) (UniProt P35968); test: Inhibition of VEGF-induced VEGFR2 phosphorylation at Tyr1175 in human HUVEC cell incubated 1 hr prior to VEGF-challenge measured after 5 mins by PathScan ELISA
Summary of the method: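 HUVECs given compound (10, 50 or 100 nM) 1 h before 5 min VEGF (10 ng/ml). VEGFR2 Tyr1175 phosphorylation measured by PathScan ELISA. Means of three experiments ± SD. ANOVA with Dunnett's post-hoc test.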

[8] = biological target: Vascular endothelial growth factor receptor 2 (Homo sapiens) (UniProt P35968); test: Inhibition of VEGF-induced VEGFR in human HUVEC cell assessed as AKT phosphorylation at Ser473 at 10 to 100 nM incubated 1 hr prior to VEGF-challenge measured after 30 mins by Western blot analysis; summary of the method: as §3
HUVEC [9] = test: Inhibition of VEGF-induced human HUVEC cell capillary tube formation at 10 to 100 nM incubated prior to VEGF-challenge; type: functional, cell-based; summary of the method: as §5
Aorta = test: Inhibition of VEGF-induced microvessel sprouting around Sprague-Dawley rat aortic rings; type: functional, tissue-based
Summary of the method: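 Aortas from Sprague-Dawley rats cleaned of periadventitial fat and cut into 1–1.5 mm rings. Rings embedded in Matrigel with VEGF ± compound (10, 50, 100 nM); medium alone as control. Sprouts fixed and photographed after 7 days at ×100. Three independent experiments.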

[10] = biological target: Vascular endothelial growth factor receptor 2 (Homo sapiens) (UniProt P35968); test: Inhibition of VEGF-induced VEGFR phosphorylation at Tyr1175 in human HUVEC cell at 10 to 100 nM incubated 1 hr prior to VEGF-challenge measured after 5 mins by Western blot analysis; summary of the method: as §3
[11] = biological target: Vascular endothelial growth factor receptor 2 (Homo sapiens) (UniProt P35968); test: Inhibition of VEGF-induced VEGFR2 phosphorylation at Tyr1175 in human HUVEC cell incubated 1 hr prior to VEGF-challenge measured after 5 mins by Western blot analysis; summary of the method: as §3
HUVEC [12] = test: Inhibition of VEGF-induced human HUVEC cell migration incubated 1 hr prior to VEGF-challenge measured after 24 hrs by wound healing assay; type: functional, cell-based; summary of the method: as §2
HUVEC [13] = test: Inhibition of VEGF-induced human HUVEC cell migration incubated 1 hr prior to VEGF-challenge measured after 24 hrs by Trans-well assay; type: functional, cell-based; summary of the method: as §4

Measured: inhibition

Vascular endothelial growth factor receptor 2 (Homo sapiens), sequence (P35968 whole entry): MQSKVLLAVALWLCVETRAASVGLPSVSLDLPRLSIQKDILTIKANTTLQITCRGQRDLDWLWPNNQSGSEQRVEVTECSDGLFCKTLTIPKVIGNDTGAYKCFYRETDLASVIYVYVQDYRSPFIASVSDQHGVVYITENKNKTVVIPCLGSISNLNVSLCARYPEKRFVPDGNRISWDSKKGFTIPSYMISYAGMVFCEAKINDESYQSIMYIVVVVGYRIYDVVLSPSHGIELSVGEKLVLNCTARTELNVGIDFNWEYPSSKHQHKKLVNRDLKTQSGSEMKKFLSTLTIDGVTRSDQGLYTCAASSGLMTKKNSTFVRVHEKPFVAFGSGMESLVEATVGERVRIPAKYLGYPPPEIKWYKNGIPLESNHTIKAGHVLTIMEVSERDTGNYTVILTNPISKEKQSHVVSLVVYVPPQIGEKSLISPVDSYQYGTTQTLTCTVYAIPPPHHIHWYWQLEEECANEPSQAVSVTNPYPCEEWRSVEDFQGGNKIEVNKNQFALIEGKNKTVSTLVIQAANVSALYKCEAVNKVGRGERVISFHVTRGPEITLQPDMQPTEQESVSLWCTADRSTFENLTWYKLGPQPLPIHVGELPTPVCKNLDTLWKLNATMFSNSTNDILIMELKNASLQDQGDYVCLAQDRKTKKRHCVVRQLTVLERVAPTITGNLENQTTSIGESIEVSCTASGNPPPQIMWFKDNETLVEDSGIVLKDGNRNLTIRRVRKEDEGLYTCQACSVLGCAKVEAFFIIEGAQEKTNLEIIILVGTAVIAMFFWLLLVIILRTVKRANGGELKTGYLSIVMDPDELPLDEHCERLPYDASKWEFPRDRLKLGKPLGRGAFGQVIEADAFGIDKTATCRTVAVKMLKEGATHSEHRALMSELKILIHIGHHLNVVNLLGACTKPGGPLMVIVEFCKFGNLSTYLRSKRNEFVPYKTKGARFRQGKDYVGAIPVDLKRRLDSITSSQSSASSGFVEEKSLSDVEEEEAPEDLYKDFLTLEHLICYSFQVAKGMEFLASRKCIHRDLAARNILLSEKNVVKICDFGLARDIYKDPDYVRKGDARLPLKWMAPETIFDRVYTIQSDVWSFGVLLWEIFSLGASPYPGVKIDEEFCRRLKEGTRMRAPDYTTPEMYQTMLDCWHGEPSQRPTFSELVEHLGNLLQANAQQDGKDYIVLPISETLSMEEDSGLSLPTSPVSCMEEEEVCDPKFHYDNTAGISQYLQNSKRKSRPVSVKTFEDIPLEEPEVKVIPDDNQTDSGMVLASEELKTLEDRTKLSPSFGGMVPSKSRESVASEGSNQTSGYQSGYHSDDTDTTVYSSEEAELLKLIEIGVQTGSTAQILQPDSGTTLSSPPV

O=C(Nc1cccc(Cl)c1)c1cccnc1NC1CCN(Cc2ccccc2)CC1
active: HUVEC [1]

CC(c1ncnc(Cl)c1F)N1CCC(Nc2ncccc2C(=O)Nc2cccc(Cl)c2)CC1 (stereo not given)
active: HUVEC [2] Dose-dependent effect | [3] Dose-dependent effect | HUVEC [4] Dose-dependent effect | HUVEC [5] | HUVEC [1] | HUVEC [6] Dose-dependent effect | [7] Dose-dependent effect | [8] | HUVEC [9] | Aorta Dose-dependent effect | [10] | [11] Dose-dependent effect | HUVEC [12] Dose-dependent effect | HUVEC [13] Dose-dependent effect
